Activity calls are given as the source filed them.
Legend:
Mus musculus [1] = assay: Antinociceptive activity in Swiss mouse assessed as inhibition of capsaicin-induced spontaneous nociception at 50 mg/kg, po; assay type: functional
Procedure, shortened: (§1)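 Swiss mice (30 to 35 g) acclimatized in observation chambers, then dosed orally 30 min before intraplantar capsaicin (1.6 μg in 20 μL, right hindpaw). Time spent licking the injected paw scored over 5 min. Saline controls on the same schedule. n = 8 per group. Percent inhibition taken as the mean of individual experiments.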

Mus musculus [2] = assay: Antinociceptive activity in Swiss mouse assessed as inhibition of glutamate-induced increase of c-Fos expression in L3-L6 spinal segments at 100 mg/kg, po by immunohistochemistry analysis; assay type: functional, organism-based; design: dose 100 mg/kg
Procedure, shortened: (§2)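 Swiss mice dosed 100 mg/kg po 30 min before ipl glutamate (10 μmol per paw). Spinal cord and brain excised 60 min later and formalin-fixed. Sections immunostained with rabbit anti-c-Fos (1:1000) overnight at room temperature, then biotinylated secondary, ABC and nickel-enhanced DAB. Positive area per field quantified. Four animals per group.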

Mus musculus [3] = assay: Antinociceptive activity in Swiss mouse assessed as inhibition of capsaicin-induced increase of COX2 expression in brain cortex at 100 mg/kg, po by Western blotting; assay type: functional, organism-based; design: dose 100 mg/kg
Procedure, shortened: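 Mice dosed 100 mg/kg po or given saline, then capsaicin 1.6 μg/paw ipl. Cortex homogenized in hypotonic HEPES buffer with protease inhibitors plus Nonidet P-40. 20 μg protein run on 10% SDS-PAGE. Blot probed 12 h with anti-COX-2 (1:250), then HRP secondary. Bands by chemiluminescence and densitometry, normalized to β-actin. Four animals per group.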

Mus musculus [4] = assay: Antinociceptive activity in Swiss mouse assessed as inhibition of capsaicin-induced increase of COX2 expression in L3-L6 spinal segments and cerebral cortex at 100 mg/kg, po by immunohistochemistry analysis; assay type: functional, organism-based; design: dose 100 mg/kg
Procedure, shortened: (§3)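 Swiss mice, 30 to 35 g, dosed 100 mg/kg po 30 min before ipl capsaicin (1.6 μg in 20 μL per paw). Spinal cord and brain taken 60 min later and fixed in buffered formalin. Sections stained with rabbit anti-c-Fos or anti-COX-2 (1:1000) overnight at room temperature, then biotinylated secondary, ABC and nickel-enhanced DAB. Read-out is positive area per field. Four animals per group.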

Mus musculus [5] = assay: Antinociceptive activity in Swiss mouse assessed as inhibition of glutamate-induced increase of c-Fos expression in brain cortex at 100 mg/kg, po by immunohistochemistry analysis; assay type: functional, organism-based; design: dose 100 mg/kg; procedure, shortened: as §2
Mus musculus [6] = assay: Antinociceptive activity in Swiss mouse assessed as inhibition of capsaicin-induced increase of c-Fos expression in brain cortex at 100 mg/kg, po by immunohistochemistry analysis; assay type: functional, organism-based; design: dose 100 mg/kg; procedure, shortened: as §3
Mus musculus [7] = assay: Antinociceptive activity in Swiss mouse assessed as inhibition of capsaicin-induced increase of c-Fos expression in L3-L6 spinal segments at 100 mg/kg, po by immunohistochemistry analysis; assay type: functional, organism-based; design: dose 100 mg/kg; procedure, shortened: as §3
Mus musculus [8] = assay: Antinociceptive activity in Swiss mouse assessed as inhibition of capsaicin-induced biting behavior at 300 ug/site, administered intrathecally; assay type: functional, organism-based
Procedure, shortened: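 Swiss mice, 30 to 35 g. Given 300 μg/site it, in 5 μL, co-injected with capsaicin (6.4 μg in 5 μL) into the subdural space at L5−L6. Biting is scored as single head movements directed at the flanks or hind limbs that contact the snout. Controls got saline. Eight animals per group.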

Mus musculus [9] = assay: Antinociceptive activity in Swiss mouse assessed as inhibition of glutamate-induced biting behavior at 300 ug/site, administered intrathecally; assay type: functional
Procedure, shortened: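 Glutamate (30 μg in 5 μL) injected intrathecally into the subdural space at L5–L6, co-injected with compound (300 μg in 5 μL, it). Biting was scored, defined as a head movement toward the flanks or hind limbs ending in snout contact. Saline controls. Eight mice per group.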

Mus musculus [10] = assay: Antinociceptive activity in Swiss mouse assessed as inhibition of glutamate-induced spontaneous nociception at 300 ug/site, icv; assay type: functional, organism-based
Procedure, shortened: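 Dosed icv at 300 μg/site in 5 μL, 10 min before glutamate (10 μmol/paw, ipl). Licking of the injected paw timed for 15 min in Swiss mice, against saline controls. Eight animals per group.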

Mus musculus [11] = assay: Antinociceptive activity in Swiss mouse assessed as inhibition of capsaicin-induced spontaneous nociception at 300 ug/site, icv; assay type: functional
Procedure, shortened: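 Intracerebroventricular injection (300 μg/site in 5 μL) 10 min before capsaicin (1.6 μg in 20 μL) into the right hindpaw plantar surface of Swiss mice. Paw-licking time (s) measured over 5 min against saline controls. n = 8. Inhibition calculated as the mean of per-experiment values.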

Mus musculus [12] = assay: Antinociceptive activity in Swiss mouse assessed as inhibition of glutamate-induced spontaneous nociception at 300 ug/site, administered as intrathecally; assay type: functional, organism-based
Procedure, shortened: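 Given intrathecally at 300 μg/site in 5 μL, 10 min before ipl glutamate (10 μmol per paw, in 20 μL) in Swiss mice. Paw-licking time recorded over 15 min. Saline controls. Eight animals per group.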

Mus musculus [13] = assay: Antinociceptive activity in Swiss mouse assessed as inhibition of capsaicin-induced spontaneous nociception at 600 ug/site, administered as intrathecally; assay type: functional
Procedure, shortened: (§4)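 Mice given intrathecal dose in 5 μL 10 min before intraplantar capsaicin (1.6 μg/paw, 20 μL). Time spent licking the paw recorded for 5 min. Saline-treated controls. Eight animals per group. Percent inhibition averaged across individual experiments.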

Mus musculus [14] = assay: Antinociceptive activity in Swiss mouse assessed as inhibition of capsaicin-induced spontaneous nociception at 300 ug/site, administered as intrathecally; assay type: functional; procedure, shortened: as §4
Mus musculus [15] = assay: Antinociceptive activity in Swiss mouse assessed as inhibition of capsaicin-induced spontaneous nociception at 150 ug/site, administered as intrathecally; assay type: functional; procedure, shortened: as §4
Mus musculus [16] = assay: Antinociceptive activity in Swiss mouse assessed as inhibition of capsaicin-induced spontaneous nociception at 200 ug/site, administered as intraplantarly; assay type: functional, organism-based
Procedure, shortened: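 Given 200 μg/paw intraplantar, co-injected with capsaicin (1.6 μg in 20 μL) into the right hindpaw of Swiss mice. Time spent licking the injected paw recorded over 5 min. Saline controls. Eight animals per group.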

Mus musculus [17] = assay: Antinociceptive activity in Swiss mouse assessed as inhibition of glutamate-induced spontaneous nociception at 200 ug/site, administered as intraplantarly; assay type: functional
Procedure, shortened: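 Compound co-injected intraplantarly (200 μg/paw) with glutamate (10 μmol/paw, 20 μL) into the right hindpaw of Swiss mice. Licking of the injected paw timed over 15 min. Saline controls. n = 8 per group.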

Mus musculus [18] = assay: Antinociceptive activity in Swiss mouse assessed as inhibition of glutamate-induced spontaneous nociception at 100 mg/kg, po; assay type: functional
Procedure, shortened: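 Oral pretreatment 30 min before intraplantar glutamate (10 μmol/paw, 20 μL) into the right hindpaw. Mice observed individually for 15 min for time spent licking the injected paw. Saline controls. Eight animals per group. Percent inhibition taken as the mean of individual experiments.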

Mus musculus [19] = assay: Antinociceptive activity in Swiss mouse assessed as inhibition of capsaicin-induced spontaneous nociception at 100 mg/kg, po; assay type: functional; procedure, shortened: as §1
Mus musculus [20] = assay: Antinociceptive activity in Swiss mouse assessed as inhibition of glutamate-induced increase of COX2 expression in spinal cord and cortex brain section at 100 mg/kg, po

Oc1ccc(/C=C/c2cc(O)cc(O)c2)cc1 [RESVERATROL]
inhibition in vivo at 50 mg/kg (Mus musculus [1]): 29%
inhibition (Mus musculus [2]): inactive
inhibition (Mus musculus [3]): Active
inhibition (Mus musculus [4]): Active
inhibition (Mus musculus [5]): inactive
inhibition (Mus musculus [6]): inactive
inhibition (Mus musculus [7]): Active
inhibition (Mus musculus [8]): inactive
inhibition (INH) (Mus musculus [9]): 74%
inhibition (Mus musculus [10]): inactive
inhibition (INH) (Mus musculus [11]): 87%
inhibition (Mus musculus [12]): inactive
inhibition (INH) (Mus musculus [13]): 36%
inhibition (INH) (Mus musculus [14]): 44%
inhibition (INH) (Mus musculus [15]): 33%
inhibition (Mus musculus [16]): inactive
inhibition (INH) (Mus musculus [17]): 33%
inhibition in vivo at 100 mg/kg (Mus musculus [18]): 39%
inhibition in vivo at 100 mg/kg (Mus musculus [19]): 36%
inhibition (Mus musculus [20]): inactive

Reference: ChEMBL document CHEMBL2331120, “Evidence for the analgesic activity of resveratrol in acute models of nociception in mice” (2013)
